Assay results as given in PubChem BioAssay AID623986 (Vanderbilt High Throughput Screening Facility, 2012).
Active and inactive are the calls of the source. The rule behind the calls is not given here.

Target: Potassium voltage-gated channel subfamily KQT member 4 (Homo sapiens) (UniProt P56696)
Test: KCNQ4 potassium channel activity – cell-based, human, thallium flux, concentration-response, selectivity assay for GIRK activator project, dose response (AID 623986)
Summary of the method: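 Material: T-REx-293 cells stably expressing human Kv7.4 potassium channel; Timing: 4 min compound pretreatment before thallium stimulus; Measured by: FluoZin-2 thallium flux fluorescence; Controls: XE-991 wells and vehicle wells; Replication: triplicate wells, four-parameter logistic concentration-response fits.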

Chain of Potassium voltage-gated channel subfamily KQT member 4 (Homo sapiens) (P56696 whole entry, looked up): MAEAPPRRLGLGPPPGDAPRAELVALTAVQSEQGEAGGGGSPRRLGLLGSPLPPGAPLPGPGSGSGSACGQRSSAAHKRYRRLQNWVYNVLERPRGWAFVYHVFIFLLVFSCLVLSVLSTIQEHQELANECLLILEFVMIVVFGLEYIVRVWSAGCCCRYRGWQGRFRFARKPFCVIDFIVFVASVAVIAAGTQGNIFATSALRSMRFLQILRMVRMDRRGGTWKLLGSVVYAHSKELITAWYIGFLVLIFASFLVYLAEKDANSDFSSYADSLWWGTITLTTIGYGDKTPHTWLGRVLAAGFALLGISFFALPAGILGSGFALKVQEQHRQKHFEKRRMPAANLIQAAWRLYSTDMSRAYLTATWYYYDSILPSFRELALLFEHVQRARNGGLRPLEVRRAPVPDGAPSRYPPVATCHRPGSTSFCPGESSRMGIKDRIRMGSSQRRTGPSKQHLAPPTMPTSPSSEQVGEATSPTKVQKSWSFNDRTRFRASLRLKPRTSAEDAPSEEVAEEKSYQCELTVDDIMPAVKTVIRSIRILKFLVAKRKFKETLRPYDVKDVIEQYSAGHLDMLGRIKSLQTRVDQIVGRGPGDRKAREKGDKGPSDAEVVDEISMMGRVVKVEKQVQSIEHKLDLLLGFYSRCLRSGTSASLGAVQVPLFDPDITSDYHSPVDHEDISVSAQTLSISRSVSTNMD

Compound: Cc1cc(NC(=O)Nc2ccc(F)c(F)c2)n(-c2ccccc2)n1
- outcome: inactive
